Reference: the EternaBench riboswitch data

Tested on: MS2 coat protein
Test: apparent Kd, MS2 coat protein; higher = weaker binding; RNA-MaP array
Method in brief: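 Apparent Kd is the median of per-cluster binding-curve fits for designed RNAs transcribed from sequenced DNA templates on an Illumina sequencing chip. The RNAs were incubated at room temperature with fluorescently labeled MS2 coat protein at 1.5 nM to 3 μM, with or without input ligand, and designs measured on fewer than 10 clusters were excluded.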

[1] = designed as: ON switch for flavin mononucleotide, no ligand
[2] = ligand present: flavin mononucleotide, designed as: ON switch for flavin mononucleotide
[3] = designed as: OFF switch for flavin mononucleotide, no ligand
[4] = ligand present: flavin mononucleotide, designed as: OFF switch for flavin mononucleotide
[5] = designed as: OFF switch for tryptophan, no ligand
[6] = ligand present: tryptophan, designed as: OFF switch for tryptophan
[7] = designed as: OFF switch for theophylline, no ligand
[8] = ligand present: theophylline, designed as: OFF switch for theophylline
[9] = designed as: ON switch for theophylline, no ligand
[10] = ligand present: theophylline, designed as: ON switch for theophylline

Sequence | apparent Kd [1] [µM] | apparent Kd [2] [µM] | apparent Kd [3] [µM] | apparent Kd [4] [µM] | further results
AACUGUAAUACAAGAACAUGAGGAUCACCCAUGUGUCGCGCAGAGGAUAUACUGGUUCGCUGUCCGUAGAAGGCUGAGCACAUG | 0.0339 | 0.0239 | – | – | –
UCACUCUGCCGAGGAUAUGCUGGGUCUGACAUGAGGAUCACCCAUGUAACGGGCAGAGUGUUCCAGCAGAAGGCGGCCAGUACC | 0.0425 | 0.0446 | – | – | –
ACUUCAGAUACAGGAUAUAGCGUAACAUGAGGAUCACCCAUGUCUUGAUGCCUCUGUCGCGACGACUAGAAGGGUAAGCUUUGA | – | – | 0.0916 | 0.0867 | –
UCAUGAAAGUCAGGAUAUGGCCACAUGAGGAUCACCCAUGUUUGCUUUAUCGAGCGAAACUGAGACCAGAAGGGACGGACAUUC | 0.0208 | 0.0111 | – | – | –
GUACCUCAAGGAUAUGCCCGAUCUUACAUGAGGAUCACCCAUGUUGGCUCAGGGCUUAGGGCAGAAGGUGAGAAGU | – | – | 0.00638 | 0.00752 | –
CCGCGACAUGAGGAUCACCCAUGUGAUUUGACCUCCGGCACGAGAAGGUUCCGACCAAACGGCCGAAAGGAUAUCGUCCCAGAG | 0.0641 | 0.0386 | – | – | –
GUACCUCCUCAGAAGGCGCGUAGAGCCGGCACAUGAGGAUCACCCAUGUCGAGGCGAAAUGCAGGCGAGGAUAUGAAGGGUUUC | 0.00488 | 0.00492 | – | – | –
ACAUCCACCAAGAAGGCUGGUGCGGCACUUAAGUCGUUCACAUGAGGAUCACCCAUGUCGUAUACAGAGGAUAUUGAGGUUUUC | – | – | 0.0391 | 0.0387 | –
UAUAAGGAAGGAUAUAGGCUGCAAAACAUGAGGAUCACCCAUGUGAACCGACGACGCCAACUAGAAGGUCCCUAUG | – | – | 0.0135 | 0.0129 | –
AACGUACAUGAGGAUCACCCAUGUGAGGAUAUGCCUAAAGAGUUCUAAGCAUCCAAGGGCAGAAGGCACAUGAA | – | – | 0.0991 | 0.14 | –
CGGUGACAUGAGGAUCACCCAUGUAAGGAUAUACCGGUUGAAGAUAAUAGCGACGGCGGAAGAAGGUACCUACA | – | – | 0.032 | 0.0259 | –
UACUCACAUGAGGAUCACCCAUGUUGUCUCAAGAUAGGAUAUGACUGGCUAUGCAUCGGUUCAGAAGGAUCUUCUA | 0.0197 | 0.0113 | – | – | –
UUGAUUACCCAAGCGUGAUGGUCCUAGGAACGAGGACCGGUACGGCCGCCACUCGCAAGCAAACAUGAGGAUCACCCAUGUUUAU | – | – | – | – | apparent Kd [5]: 0.0131 µM; apparent Kd [6]: 0.023 µM
UGAGAACAUGUCUUUAAGUUUACCUCUGAUACCAGAUUGAAAGGCAUCCCUUGGCAGCAGCAUACAUGAGGAUCACCCAUGUCCU | – | – | – | – | apparent Kd [7]: 0.111 µM; apparent Kd [8]: 0.138 µM
UAUCGGGCAGGAUAUACAUGCGAUUACACUCUUCGGAAAGUACAUGAGGAUCACCCAUGUAGAAGGGCCAAGUG | – | – | 0.0104 | 0.011 | –
GACAAAAUGGUAGGAUAUGCUUGGUCUUGAUCAGCAGAAGGACCACAUGAGGAUCACCCAUGUGCAGUGAUUCUGGGAGCUCGC | – | – | 0.0553 | 0.0933 | –
CCAUGGAGGACUGAGGAUAUUCGCAUAAGCACAUGAGGAUCACCCAUGUCAGAAAUAAAUCUCUAGAAGAAGGCAGCGCUAAGACA | 0.0129 | 0.0132 | – | – | –
CGCCCGAAAGGAUAUACAUGAGGAUCACCCAUGUUUCUAGCAAAAUGACCCUCAAUUCGUAGAAGGUUCCGAGU | – | – | 0.0326 | 0.0361 | –
CUAUGGGAUAAGGAUAUAAUAAUUGAGAAGGAGUUAGAAGGUAUAACAUGAGGAUCACCCAUGUGAGGGCCCUA | – | – | 0.00922 | 0.00907 | –
ACCUAUACUCCAGGAUAUCAAGACCGAUGACAUGAGGAUCACCCAUGUCAAUCAAAACCAUGACGUGAGAAGGGGAGGCUCGUC | 0.0065 | 0.00605 | – | – | –
AAAUGAGCGCAUCCCUAACAUGAGGAUCACCCAUGUGCUACAGAGGAUAUCGUCACCAUAUCUCACGAGAAGGCUGGUAUAUUG | – | – | 0.00925 | 0.0114 | –

Sequence | apparent Kd [1] [µM] | apparent Kd [2] [µM] | apparent Kd [3] [µM] | apparent Kd [4] [µM] | further results
CAAAAUGCGGCGGCCGCCACUCAGCUCCGUGUGGUUGGUCAUCUUAACAUGAGGAUCACCCAUGUGAGGACCGGGCCAGCGAGUG | – | – | – | – | apparent Kd [5]: 0.0135 µM; apparent Kd [6]: 0.0139 µM
GUCGGUGCAGGAUAUCGAGGCGCCAACAUGAGGAUCACCCAUGUGUGUGAUCGGGUGCACCGAGAAGGGCACUUGC | – | – | 0.11 | 0.345 | –
UCGACAUCAGGAUAUACGAUGGAGUAGUUACGAGUAUCACGACAUGAGGAUCACCCAUGUAGAAGGGAUCGUCC | – | – | 0.0214 | 0.0177 | –
UGUGGGUCCGAAGAUACCAGCCAGCACAGCAUGUGUUUAAACAUGAGGAUCACCCAUGUCGGCCCUUGGCAGCUUGGUUUGGACG | – | – | – | – | apparent Kd [7]: 0.0155 µM; apparent Kd [8]: 0.0121 µM
UAACGUAGCCGAGGAUAUAGUAGCGAUCAACAGAAACAUGAGGAUCACCCAUGUGCCACAAAAGACUAGAAGGCGGGCAACCCA | 0.0154 | 0.0112 | – | – | –
CGUAAACAUGAGGAUCACCCAUGUGAUGAUACCAGCACGAUUAACUGCCCUUGGCAGCAUGUAUUGUACGACUUAUUGCCCAUCG | – | – | – | – | apparent Kd [9]: 0.0148 µM; apparent Kd [10]: 0.0168 µM
UGGGUCCGAUCAGGAUAUUAGCUACCGGAGUAUGACUGGUACUACAUGAGGAUCACCCAUGUUGCUAAGAAGGGAUGAACUGAA | 0.0974 | 0.0266 | – | – | –
GGAUUGAUAGGAUAUACAUAGAUGUAGGAGCCUUCACUCCCACAUGAGGAUCACCCAUGUAGAAGGAUCAGUAA | – | – | 0.0121 | 0.0236 | –
UACAUUAUAGAGAAGGAUUACUCACACAUGAGGAUCACCCAUGUGUCCAUCAUGGCUGUAGGUUAAUAGGAUAUCUUAGAAGUG | – | – | 0.0641 | 0.155 | –
CCUCAACAUGAGGAUCACCCAUGUCAGGAUAUCUAGGAGACAUCACAUGCGUCCGAUGAGAGAAGGGACACAGU | – | – | 0.0251 | 0.0275 | –
AGAUUCUCUGAAGGAUAUCGCGUUUAUUUCGAGCGAGAAGGUCAAUUAUGGGAGAUGCACAUGAGGAUCACCCAUGUUCGAAAA | – | – | 0.339 | 0.119 | –
UCGAGUGGGCAGAAGGUGUCGGACUAUACAUGAGGAUCACCCAUGUGGAAACCUCCCGGUUUGAACAAGGAUAUGCCUCGUAAA | 0.0956 | 0.0714 | – | – | –
GAUCCGUACCAGACCUUCAAUGGACUCAGUCGAGGACCGGUACGGCCGCCACUCGGAGAAGAACAUGAGGAUCACCCAUGUGAUG | – | – | – | – | apparent Kd [5]: 0.0363 µM; apparent Kd [6]: 0.0538 µM
AUGUCACAUGAGGAUCACCCAUGUAUGGAUACCAGUUUAGUGAAUAACCCUUGGCAGCCAAGGAUGCGACAGAAAUCCGGAAAAC | – | – | – | – | apparent Kd [9]: 0.0213 µM; apparent Kd [10]: 0.0211 µM
UACAUGAGGAUCACCCAUGUUUAUUGGUAGAACGGAUAAUGGGAGGAUAUGAACCGAUCAGAUCAUCAGAAGGCCCUUAAUGGG | 0.029 | 0.02 | – | – | –
GAAAGGUGAGGAUAUACAUGAGGAUCACCCAUGUGUAGAAAUAGAAAGAAAAUCUCAAGUAGAAGGCACAAACA | – | – | 0.0113 | 0.0137 | –
AUAGAACAUGAGGAUCACCCAUGUAGAAAAUCAGCAGGAUAUGUGAUCACUCCGUAAUUGACAGAAGGGCUAACAA | 0.0682 | 0.0288 | – | – | –
ACACCUCACGGAAUACAUGAGGAUCACCCAUGUUGGGAAGGAAGAAGGUUCCGUGUUGAUUGCUGAAAGGAUAUUCGUGACCCG | – | – | 0.19 | 0.153 | –
AAUAGAGAGCAGAAGGCCCUAGUUAUCGGCAUGGGAGGAUAUGCACCAGAUAAUAACAUGAGGAUCACCCAUGUUGAAUAAGAA | 0.0194 | 0.00646 | – | – | –
UGGCUUGAAGGAUAUACAUGAGGAUCACCCAUGUAUCGCUAAAAGAGAAAUCCAUAAUGUAGAAGGUCAUCCCA | – | – | 0.00891 | 0.012 | –
